Key:
HCT-8 = test: Cytotoxicity against human solid tumor Colon carcinoma HCT-8 cell line; format: functional; details: read-out: ED50 (the source's name)
Tubulin (Bos taurus) = Tubulin (Bos taurus) (UniProt Q6B856+Q862L2+Q862F3); details: at 5 µM
KB = test: Cytotoxicity against human solid tumor nasopharyngeal carcinoma KB cell line; format: functional; details: read-out: ED50 (the source's name)
RPMI-7951 = test: cells; format: functional; details: Homo sapiens, read-out: ED50 (the source's name)
Tubulin [1] = biological target: T1, Tubulin (Bos taurus, UniProt Q6B856+Q862L2+Q862F3); test: Evaluated for the inhibition of tubulin polymerization without pre-incubation; format: functional
P388 [2] = test: (§1) Cytotoxicity against murine P388 leukemia cell line; format: functional; details: Mus musculus, read-out: ED50 (the source's name)
A549 = test: Cytotoxicity against human solid tumor lung carcinoma A549 cell line; format: functional; details: read-out: ED50 (the source's name)
Tubulin [3] = biological target: T1, Tubulin; test: Inhibition of tubulin polymerization with preincubation for 15 minutes at 37 degree Centigrade prior to addition of the GTP required for polymerization; format: functional
TE-671 = test: Cytotoxicity against human central nervous system carcinoma TE671 cell line; format: functional; details: read-out: ED50 (the source's name)
P388 [4] = test: as §1; format: functional, Homo sapiens; details: Mus musculus, read-out: ED50 (the source's name)
Burkitts lymphoma cell = test: Growth inhibition on human burkitt lymphoma cells after 36 h; format: functional, cell-based
Tubulin [5] = biological target: T1, Tubulin; test: Compound was evaluated for the inhibition of tubulin polymerization without pre-incubation; format: functional
Procedure, shortened: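 Drug, tubulin and the GTP needed for polymerization were all mixed before the reaction mixtures were incubated at 37 °C, with no drug–tubulin preincubation. IC50 is the drug concentration inhibiting polymerization, given ± SD from at least three experiments per compound.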

SMILES	inhibition (Tubulin (Bos taurus)) [%]	EC50 (RPMI-7951) [nM]	IC50 (Tubulin [1]) [nM]	IC50 (Tubulin [3]) [nM]	IC50 (Burkitts lymphoma cell) [nM]	IC50 (Tubulin [5]) [nM]	EC50 (HCT-8) [nM]	EC50 (KB) [nM]	EC50 (P388 [2]) [nM]	EC50 (A549)	EC50 (TE-671) [nM]	EC50 (P388 [4]) [nM]
COc1cc2c(c(OC)c1OC)-c1ccc(OC)c(=O)cc1[C@@H](NC(C)=O)CC2 [COLCHICINE]	–	1	–	–	50	–	175	2	–	18 nM	1	100
COc1cc2c(ccc3cc(OC)c(OC)c(OC)c32)cc1O	–	–	–	–	–	100000	–	–	–	–	–	–
CC(C)n1cnc2c(Nc3ccc(Br)cc3)nc(N3CCC[C@@H]3CO)nc21	53	134	3700	3600	60	–	160	144	144	240 nM	26	–
COc1cc2c(cc1O)CCc1cc(OC)c(OC)c(OC)c1-2	–	–	–	–	–	> 100000	–	–	–	–	–	–
COc1cc2c(c(OC)c1OC)-c1ccc(SC)c(=O)cc1[C@@H](COC(C)=O)C2	56	144	–	3400	–	–	5710	132	96	1940 nM	1320	–
COc1ccc(C(=O)OC[C@H]2Cc3cc(OC)c(OC)c(OC)c3-c3ccc(SC)c(=O)cc32)cc1	0	806	–	> 40000	–	–	3280	806	138	> 10 µg/mL	2	–
COc1cc2c(c(OC)c1OC)-c1ccc(SC)c(=O)cc1[C@@H](COC(=O)c1cccc([N+](=O)[O-])c1)C2	0	1090	–	> 40000	600	–	19	1050	1050	1470 nM	936	–
COc1cc2c(c(OC)c1OC)-c1ccc(SC)c(=O)cc1[C@@H](COC(=O)c1ccc(F)cc1)C2	0	926	–	> 40000	–	–	1970	1070	81	1570 nM	1250	–
COc1cc2c(c(OC)c1OC)-c1ccc(SC)c(=O)cc1[C@@H](COC(=O)c1ccc([N+](=O)[O-])cc1)C2	78	114	–	6600	20	–	5670	13	10	4280 nM	10	–
COc1cc2c(c(OC)c1OC)-c1ccc(SC)c(=O)cc1[C@@H](COC(=O)c1cccc(C#N)c1)C2	0	629	–	> 40000	–	–	5780	139	99	8220 nM	1530	–

Continued by falling EC50 (RPMI-7951), values first:

inhibition (Tubulin (Bos taurus)) [%]	EC50 (RPMI-7951) [nM]	IC50 (Tubulin [1]) [nM]	IC50 (Tubulin [3]) [nM]	IC50 (Burkitts lymphoma cell) [nM]	IC50 (Tubulin [5]) [nM]	SMILES	EC50 (HCT-8) [nM]	EC50 (KB) [nM]	EC50 (P388 [2]) [nM]	EC50 (A549)	EC50 (TE-671) [nM]	EC50 (P388 [4]) [nM]
2	110	–	> 40000	–	–	COc1cc2c(c(OC)c1OC)-c1ccc(SC)c(=O)cc1[C@@H](COC(=O)c1ccc(Br)cc1)C2	9200	92	110	17000 nM	129	–
0	100	–	> 40000	–	–	COc1cc2c(c(OC)c1OC)-c1ccc(SC)c(=O)cc1[C@@H](COC(=O)c1cccc(F)c1)C2	161	110	141	80 nM	0.02	–
91	40	3800	3000	–	–	COc1cc2c(c(OC)c1OC)-c1ccc(SC)c(=O)cc1[C@@H](COC(=O)c1ccccc1F)C2	6400	110	12	140 nM	129	–
83	0.093	–	3400	–	–	CCC(=O)OC[C@H]1Cc2cc(OC)c(OC)c(OC)c2-c2ccc(SC)c(=O)cc21	162	93	8	220 nM	0.12	–
91	0.084	2800	2400	–	–	C=C1Cc2cc(OC)c(OC)c(OC)c2-c2ccc(SC)c(=O)cc21	196	140	22	252 nM	0.084	–
46	0.022	–	4500	–	–	CCCC(=O)OC[C@H]1Cc2cc(OC)c(OC)c(OC)c2-c2ccc(SC)c(=O)cc21	3040	0.13	0.09	1370 nM	23	–
60	0.001	4300	3700	–	–	CCOC(=O)OC[C@H]1Cc2cc(OC)c(OC)c(OC)c2-c2ccc(SC)c(=O)cc21	179	11	16	0.001 nM	0.001	–
